“And” between values parts separate entries of the source, which are not always exact repeats. Identical values can stand only once.
What was measured:
Hsp70-Bag3 interaction = Hsp70-Bag3 interaction (Homo sapiens, UniProt P0DMV8); test: Co-immunoprecipitation of Hsp70 from HeLa cells, blotted for Bag3; type: cell-based; settings: 50 μM
In short: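 HeLa extracts in M-PER lysis buffer at 5 mg total protein per mL. 500 μL samples took rabbit polyclonal anti-Hsp70 or goat IgG control, plus 1% DMSO or test compound at 50 μM final (5 mM stock). Rotated overnight at 4 °C, then 4 h on protein A/G Sepharose. Washed in PBS pH 7.4, eluted in SDS dye, run on 4–15% Tris-Tricine gel, immunoblotted for Hsp70 and Bag3 with chemiluminescence detection. Triplicate, quantification averaged.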

[1] = tested on: mouse embryonic fibroblasts (MEFs); test: MTT cell proliferation assay in normal fibroblasts; type: cell-based; settings: read-out: EC50, MEFs, 72 hours
In short: (§1)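 Cells were plated at 2000 per well (MEFs) or 5000 per well (HeLa, MCF7) and left to attach overnight. Test compound at various concentrations was added, final DMSO 1%, for 72 h at 5% CO2. After 3 PBS washes, fresh medium with MTT reagent was added for 4 h at 37 °C in the dark, then detergent buffer. Absorbance was read at 570 nm. At least two independent experiments, each in triplicate.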

MCF7 = test: MTT cell proliferation assay, MCF7; type: cell-based; settings: 72 hours
In short: as §1

HeLa = test: MTT cell proliferation assay, HeLa; type: cell-based; settings: 72 hours
In short: as §1

OPM1 = test: Luciferase viability assay, multiple myeloma line OPM1; type: cell-based, Human; settings: 72 hours
In short: (§2)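 Myeloma cells stably transduced with firefly luciferase were exposed to test compound at 11 concentrations between 30 nM and 30 uM for 72 h. Luciferin substrate was then added and bioluminescence read. Signal was normalised to mock-treated wells (100%) and no-cell wells (0%). IC50 came from fitted dose-response curves.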

OPM2 = test: Luciferase viability assay, multiple myeloma line OPM2; type: cell-based, Human; settings: 72 hours
In short: as §2

[2] = tested on: FoxM1, HuR, p21, p27 in MCF7 breast cancer cells; test: Western blot of cancer signaling proteins in MCF7 cells; type: cell-based
Pharmacokinetics in mice = type: in vivo, NSG mice
In short: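 NSG mice (three per group) received test compound at 0.3, 1 or 3 mg/kg intraperitoneally in 1:1 DMSO:PBS, dosed twice weekly for 2 weeks. After the final dose, tail-vein blood was taken at 1, 3, 8 and 24 h. Plasma levels were measured by LC-MS, and pharmacokinetic parameters including terminal half-life were calculated.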

Animal toxicity study = type: in vivo, NSG mice
MCF7 xenografts = test: MCF7 xenograft model; type: in vivo, nude mice
In short: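 One million MCF7 cells in Matrigel went subcutaneously on both flanks of 6-week-old NCR nude mice. After tumours reached 100 mm3, test compound at 3 mg/kg or 1:1 PBS:DMSO vehicle was given intraperitoneally on days 0, 2 and 4 (n=5 mice, 10 tumours). Caliper measurements every other day, mean volume with SEM. Treated tumours from three animals were Western blotted for signalling proteins.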

HeLa xenograft = HeLa xenograft model; type: in vivo; settings: 3 mg/kg, nude mice
In short: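 One million HeLa cells in Matrigel were injected subcutaneously on both flanks of 6-week-old NCR nude mice. Once tumours were established, test compound at 3 mg/kg or 1:1 PBS:DMSO vehicle was given intraperitoneally on days 2, 4 and 6 (n=5 mice, 10 tumours per group). Tumours were measured by caliper every other day and mean volumes plotted with SEM.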

Bag3 (Homo sapiens) = Bag3 (Homo sapiens) (UniProt O95817); settings: cited from earlier work
Sequence of Bag3 (Homo sapiens) (O95817 2-575): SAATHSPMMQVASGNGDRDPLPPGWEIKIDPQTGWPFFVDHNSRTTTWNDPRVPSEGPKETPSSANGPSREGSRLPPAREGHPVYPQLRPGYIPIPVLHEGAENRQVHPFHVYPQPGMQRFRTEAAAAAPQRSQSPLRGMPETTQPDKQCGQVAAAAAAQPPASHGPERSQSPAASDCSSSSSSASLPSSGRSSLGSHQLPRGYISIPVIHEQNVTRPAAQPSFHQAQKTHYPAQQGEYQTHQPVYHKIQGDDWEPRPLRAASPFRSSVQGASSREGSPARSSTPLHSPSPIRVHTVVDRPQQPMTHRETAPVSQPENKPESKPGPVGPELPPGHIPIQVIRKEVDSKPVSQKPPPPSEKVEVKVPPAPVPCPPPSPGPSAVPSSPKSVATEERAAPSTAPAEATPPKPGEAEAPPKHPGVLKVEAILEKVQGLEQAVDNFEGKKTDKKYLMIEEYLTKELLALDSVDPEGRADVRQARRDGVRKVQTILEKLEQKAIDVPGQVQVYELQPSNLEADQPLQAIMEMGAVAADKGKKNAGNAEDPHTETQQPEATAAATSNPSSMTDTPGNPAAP

[3] = MCF7 xenograft tumors, Western blot

Sequence of Hsp70-Bag3 interaction (P0DMV8 2-641 limits assumed): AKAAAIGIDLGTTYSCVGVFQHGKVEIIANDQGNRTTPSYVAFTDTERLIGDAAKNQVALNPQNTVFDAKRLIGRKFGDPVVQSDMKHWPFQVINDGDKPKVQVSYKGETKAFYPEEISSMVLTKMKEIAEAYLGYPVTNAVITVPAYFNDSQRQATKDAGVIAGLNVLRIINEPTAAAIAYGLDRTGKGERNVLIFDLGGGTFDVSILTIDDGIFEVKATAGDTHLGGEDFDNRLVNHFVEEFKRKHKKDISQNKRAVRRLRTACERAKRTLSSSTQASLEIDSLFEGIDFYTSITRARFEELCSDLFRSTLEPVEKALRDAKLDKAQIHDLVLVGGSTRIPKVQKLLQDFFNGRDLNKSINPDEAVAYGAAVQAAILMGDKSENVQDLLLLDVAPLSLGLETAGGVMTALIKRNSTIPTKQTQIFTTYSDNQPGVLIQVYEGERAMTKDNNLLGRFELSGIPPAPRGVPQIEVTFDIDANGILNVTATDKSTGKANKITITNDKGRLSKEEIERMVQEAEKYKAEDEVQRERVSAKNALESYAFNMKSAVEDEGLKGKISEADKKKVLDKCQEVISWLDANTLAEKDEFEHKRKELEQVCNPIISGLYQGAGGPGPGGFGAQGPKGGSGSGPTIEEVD
Sequence of Hsp70 (P0DMV8 2-641): as the sequence (P0DMV8 2-641 limits assumed) above

For `CCn1c(=O)/c(=C2\Sc3cc(Cl)ccc3N2C)s/c1=C\c1scc[n+]1Cc1ccccc1.[Cl-]` [JG-98], the “reduction of Hsp70-Bag3 interaction” value (Hsp70-Bag3 interaction) was ~ 60%, the EC50 [1] was 4.5 µM and ~4.5 µM and the “activity against MCF7” value (MCF7) was “sub-micromolar activity”. For the same compound, the “activity against HeLa” value (HeLa) was “sub-micromolar activity”, the “sensitivity of OPM1” value (OPM1) was “relatively less sensitive” and the “sensitivity of OPM2” value (OPM2) was “relatively less sensitive”. The “levels of FoxM1 and HuR” value [2] was “reduced”, the “levels of the cell cycle inhibitors p27 and p21” value [2] was “increasing” and the level in plasma (Pharmacokinetics in mice; 3 mg/kg intraperitoneal, after 1 hour, NSG mice) was ~ 70 nM. The terminal half-life (Pharmacokinetics in mice; all three doses (0.3, 1, 3 mg/kg) intraperitoneal, NSG mice) was “approximately 20 hours”, the stability in animals (Pharmacokinetics in mice; compared with YM-01) was “more stable than YM-01” and the oral bioavailability (Pharmacokinetics in mice; mice) was “not orally bioavailable”. For the same compound, the weight loss (Animal toxicity study; 0.3, 1, 3 mg/kg intraperitoneal twice a week for 2 weeks, NSG mice) was < 10%, the “alanine aminotransferase and total bilirubin” value (Animal toxicity study; after the final dose, markers of liver function) was “in the normal range” and the “blood urea nitrogen (BUN) and creatinine levels” value (Animal toxicity study; all three dosages, after the final dose, renal function) was “normal”. The tolerability (Animal toxicity study; mouse, in vivo, ip) was “well tolerated”, the “tumor growth, MCF7 xenograft” value (MCF7 xenografts; 3 mg/kg intraperitoneal on days 0, 2 and 4, nude mice) was “limited tumor growth until day 6” and the “HuR and FoxM1 in tumor samples” value (MCF7 xenografts; [3]) was “tended to be decreased”. For the same compound, the “p21 in tumor samples” value (MCF7 xenografts; [3]) was “significantly elevated” and the “tumor growth, HeLa xenograft” value (HeLa xenograft) was “suppressed tumor growth”.
In the case of Hsp70 (from UniProt P0DMV8), the Kd (Bag3 (Homo sapiens)) is given as 0.03 µM.
With YM-01 [reference compound] the “reduction of Hsp70-Bag3 interaction” value (Hsp70-Bag3 interaction) was ~ 60%.
